Laboratory results as given in ChEMBL document CHEMBL5506013, “Mitochondria-Selective Dicationic Small-Molecule Ligand Targeting G-Quadruplex Structures for Human Colorectal Cancer Therapy” (J Med Chem, 2024).
Calls of active or inactive are those of the source. No cut-off for these calls is given here.

Key:
[1] = (§1) Antiproliferative activity against human BJ cells measured after 48 hrs by MTT assay; type: toxicity, cell-based; conditions: BJ cells
In short: (§2)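 Cells exposed to the ligands for 48 h. Viability was read by MTT, and the IC50 was derived from the response.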

Quadruplex DNA [2] = assay: Binding affinity to mito 29 G4 DNA (unknown origin) assessed as dissociation constant measured upto 450 secs by surface plasmon resonance assay; type: nucleic-acid assay
In short: (§3)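 Surface plasmon resonance in buffer at 25 °C. Four G4-mtDNAs (Mito 78, Mito 55, Mito 29, Mito 0.5-16) and the hairpin HP19 served as substrates. Kd was derived from the sensorgrams.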

Quadruplex DNA [3] = assay: Binding affinity to mito 0.5-16 G4 DNA (unknown origin) assessed as dissociation constant measured upto 450 secs by surface plasmon resonance assay; type: nucleic-acid assay; in short: as §3
[4] = (§4) Antiproliferative activity against human HFF-1 cells measured after 48 hrs by MTT assay; type: toxicity, cell-based; conditions: HFF-1 cells; in short: as §2
HCT-116 = assay: Antiproliferative activity against human HCT-116 cells measured after 48 hrs by MTT assay; type: functional, cell-based; conditions: for IC50: HCT-116, 48 h; in short: as §2
Quadruplex DNA [5] = assay: Binding affinity to mito 55 G4 DNA (unknown origin) assessed as dissociation constant measured upto 450 secs by surface plasmon resonance assay; type: nucleic-acid assay; in short: as §3
MDA-MB-231 = assay: Antiproliferative activity against human MDA-MB-231 cells measured after 48 hrs by MTT assay; type: functional, cell-based; conditions: MDA-MB-231, 48 h; in short: as §2
LoVo = assay: Antiproliferative activity against human LoVo cells measured after 48 hrs by MTT assay; type: functional, cell-based; in short: as §2
HepG2 = assay: Antiproliferative activity against human HepG2 cells measured after 48 hrs by MTT assay; type: functional, cell-based; conditions: HepG2, 48 h; in short: as §2
DNA = assay: Binding affinity to HP19 DNA (non-G4 DNA) (unknown origin) assessed as dissociation constant measured upto 450 secs by surface plasmon resonance assay; type: nucleic-acid assay; in short: as §3
Quadruplex DNA [6] = assay: Binding affinity to mito 78 G4 DNA (unknown origin) assessed as dissociation constant measured upto 450 secs by surface plasmon resonance assay; type: nucleic-acid assay
PANC-1 = assay: Antiproliferative activity against human PANC-1 cells measured after 48 hrs by MTT assay; type: functional, cell-based; conditions: PANC-1, 48 h; in short: as §2
HeLa = assay: Antiproliferative activity against human HeLa cells measured after 48 hrs by MTT assay; type: functional, cell-based; in short: as §2
BJ = assay: as §1; type: toxicity, cell-based; conditions: bj, 48 h; in short: as §2
Quadruplex DNA [7] = assay: Binding affinity to mito 132 G4 DNA (unknown origin) at 5 uM by fluorescence titration based analysis; type: nucleic-acid assay
In short: (§5)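 Oligonucleotides were pre-annealed at 95 °C for 10 min, then cooled slowly. Ligand (5 uM) was mixed with 20 uM DNA in buffer. Emission was collected over 550–800 nm, and enhancement was taken at 650 nm as F/F0.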

[8] = Drug uptake in living human HCT-116 cells at 4 uM incubated for 1 hrs by Hoechst33342 staining based analysis; type: ADME, cell-based; conditions: hct-116, 1 h
HFF-1 = assay: as §4; type: toxicity, cell-based; conditions: hff-1, 48 h, time 48 hrs; in short: as §2
Quadruplex DNA [9] = assay: Binding affinity to mito 29 G4 DNA (unknown origin) at 5 uM by fluorescence titration based analysis; type: nucleic-acid assay; in short: as §5
Quadruplex DNA [10] = assay: Binding affinity to mito 05-18 G4 DNA (unknown origin) at 5 uM by fluorescence titration based analysis; type: nucleic-acid assay; in short: as §5
[11] = Drug uptake in living human HCT-116 cells assessed as increase in fluorescent signal in subnuclear region at 4 uM incubated for 1 hrs by Hoechst33342 staining based analysis; type: ADME, cell-based; conditions: hct-116, 1 h
Quadruplex DNA [12] = assay: Binding affinity to mito 81 G4 DNA (unknown origin) at 5 uM by fluorescence titration based analysis; type: nucleic-acid assay
In short: (§6)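 Fluorescence titration in buffer. Ligand at 5 uM mixed with 20 uM pre-annealed DNA (95 °C for 10 min, slow cooling). Emission collected at 550-800 nm and monitored at 650 nm. Result reported as fold enhancement F/F0 over ligand alone.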

Quadruplex DNA [13] = assay: Binding affinity to mito 05-15 G4 DNA (unknown origin) at 5 uM by fluorescence titration based analysis; type: nucleic-acid assay; in short: as §5
Quadruplex DNA [14] = assay: Binding affinity to mito 56 G4 DNA (unknown origin) at 5 uM by fluorescence titration based analysis; type: nucleic-acid assay; in short: as §5
Quadruplex DNA [15] = assay: Binding affinity to mito 78 G4 DNA (unknown origin) at 5 uM by fluorescence titration based analysis; type: nucleic-acid assay; in short: as §6

Row | SMILES | Kd (Quadruplex DNA [2]) [µM] | Kd (Quadruplex DNA [3]) [µM] | IC50 (HCT-116) [µM] | Kd (Quadruplex DNA [5]) [µM] | IC50 (MDA-MB-231) [µM] | IC50 (LoVo) [µM] | IC50 (HepG2) [µM] | Kd (DNA) [µM] | Kd (Quadruplex DNA [6]) [µM] | IC50 (PANC-1) [µM] | IC50 (HeLa) [µM] | IC50 at 48 h [1] [µM] | IC50 at 48 h [4] [µM] | other results
1 | CSc1ccc(/C=C/c2ccc3ccccc3[n+]2CCCCCCCC[n+]2c(/C=C/c3ccc(SC)cc3)ccc3ccccc32)cc1 | 0.34 | 0.15 | 24.7 | 0.46 | > 40 | > 40 | > 40 | > 2 | 0.05 | > 40 | > 40 | > 40 | 34.7 | 
2 | Cc1ccc(/C=C/c2ccc3ccccc3[n+]2CCCCCCCC[n+]2c(/C=C/c3ccc(C)cc3)ccc3ccccc32)cc1 | 0.72 | 1.17 | 27.4 | 0.91 | > 40 | > 40 | > 40 | > 2 | 0.07 | > 40 | > 40 | > 40 | > 40 | 
3 | CCCC[n+]1c(/C=C/c2ccc(N3CCCCC3)cc2)ccc2ccccc21.[I-] |  |  |  |  |  |  |  |  |  |  |  |  |  | Activity (BJ): Toxic; Activity (Quadruplex DNA [7]): Active; Drug uptake [8]: Not Active; Activity (HFF-1): Toxic; Activity (Quadruplex DNA [9]): Active; Activity (Quadruplex DNA [10]): Active; Activity (HCT-116): inactive; Drug uptake [11]: Active; Activity (Quadruplex DNA [12]): Active; Activity (Quadruplex DNA [13]): Active; Activity (Quadruplex DNA [14]): Active; Activity (Quadruplex DNA [15]): Active
4 | C(=C\c1ccc2ccccc2[n+]1CCCCCCCC[n+]1c(/C=C/c2ccccc2)ccc2ccccc21)/c1ccccc1 | 0.5 | 1.02 | > 40 | 0.58 | > 40 | > 40 | > 40 | > 2 | 0.29 | > 40 | > 40 | > 40 | 28.3 | 
5 | C[n+]1c(/C=C/c2ccc(N3CCCCC3)cc2)ccc2ccccc21.[I-] |  |  |  |  |  |  |  |  |  |  |  |  |  | Activity (BJ): Toxic; Activity (Quadruplex DNA [7]): Active; Drug uptake [8]: Not Active; Activity (HFF-1): Toxic; Activity (Quadruplex DNA [9]): Active; Activity (Quadruplex DNA [10]): Active; Activity (HCT-116): inactive; Drug uptake [11]: Active; Activity (Quadruplex DNA [12]): Active; Activity (Quadruplex DNA [13]): Active; Activity (Quadruplex DNA [14]): Active; Activity (Quadruplex DNA [15]): Active

More lines, in order of falling Kd (Quadruplex DNA [2]), values ahead:

Row | Kd (Quadruplex DNA [2]) [µM] | Kd (Quadruplex DNA [3]) [µM] | IC50 (HCT-116) [µM] | Kd (Quadruplex DNA [5]) [µM] | IC50 (MDA-MB-231) [µM] | IC50 (LoVo) [µM] | IC50 (HepG2) [µM] | Kd (DNA) [µM] | Kd (Quadruplex DNA [6]) [µM] | IC50 (PANC-1) [µM] | IC50 (HeLa) [µM] | SMILES | IC50 at 48 h [1] [µM] | IC50 at 48 h [4] [µM] | other results
6 | 0.24 | 0.28 | 29.2 | 0.47 | > 40 | 35.4 | > 40 | 1.86 | 0.12 | > 40 | > 40 | C(=C\c1ccc2ccccc2[n+]1CCCCCCCC[n+]1c(/C=C/c2ccc(N3CCOCC3)cc2)ccc2ccccc21)/c1ccc(N2CCOCC2)cc1 | > 40 | > 40 | 
7 | 0.23 | 0.25 | 19.8 | 0.61 | > 40 | > 40 | > 40 | > 2 | 0.08 | > 40 | 23.3 | C(=C\c1ccc2ccccc2[n+]1CCCCCCCC[n+]1c(/C=C/c2c[nH]c3ccccc23)ccc2ccccc21)/c1c[nH]c2ccccc12 | > 40 | > 40 | 
8 | 0.21 | 0.96 | 8.5 | 0.52 | > 40 | > 40 | 25.3 | > 2 | 0.02 | > 40 | 32.1 | CCn1c2ccccc2c2cc(/C=C/c3ccc4ccccc4[n+]3CCCCCCCC[n+]3c(/C=C/c4ccc5c(c4)c4ccccc4n5CC)ccc4ccccc43)ccc21 | > 40 | > 40 | 
9 | 0.15 | 0.41 | 5.4 | 0.17 | > 40 | 15 | > 40 | > 2 | 0.13 | 20.5 | 22.1 | C(=C\c1ccc2ccccc2[n+]1CCCCCCCC[n+]1c(/C=C/c2ccc(N3CCCC3)cc2)ccc2ccccc21)/c1ccc(N2CCCC2)cc1 | 31.4 | 31.1 | 
10 | 0.14 | 0.11 | 17.2 | 0.13 | > 40 | 15.4 | > 40 | > 2 | 0.03 | > 40 | 29.5 | CN(C)c1ccc(/C=C/c2ccc3ccccc3[n+]2CCCCCCCC[n+]2c(/C=C/c3ccc(N(C)C)cc3)ccc3ccccc32)cc1 | > 40 | 22.7 | 
11 | 0.14 | > 2 | 8 | 0.22 | > 40 | > 40 | 37.3 | > 2 | 1.84 | > 40 | 34.6 | C(=C\c1ccc2ccccc2[n+]1CCCCCCCC[n+]1c(/C=C/c2cc3ccccc3[nH]2)ccc2ccccc21)/c1cc2ccccc2[nH]1 | > 40 | > 40 | 
